Laboratory results reported in ChEMBL document CHEMBL2034909, “Inhibition of thioredoxin reductase by a novel series of bis-1,2-benzisoselenazol-3(2H)-ones: Organoselenium compounds for cancer therapy” (Bioorg Med Chem, 2012).
Active and inactive are the calls of the source. No cut-off for these calls is given here.

What was measured:
[1] = target: T1, Thioredoxin reductase 1, cytoplasmic (Rattus norvegicus) (UniProt O89049); assay: (§1) Inhibition of TrxR1 in rat liver homogenate preincubated for 5 mins measured by DNTB assay; format: tissue-based
T1 sequence (whole entry): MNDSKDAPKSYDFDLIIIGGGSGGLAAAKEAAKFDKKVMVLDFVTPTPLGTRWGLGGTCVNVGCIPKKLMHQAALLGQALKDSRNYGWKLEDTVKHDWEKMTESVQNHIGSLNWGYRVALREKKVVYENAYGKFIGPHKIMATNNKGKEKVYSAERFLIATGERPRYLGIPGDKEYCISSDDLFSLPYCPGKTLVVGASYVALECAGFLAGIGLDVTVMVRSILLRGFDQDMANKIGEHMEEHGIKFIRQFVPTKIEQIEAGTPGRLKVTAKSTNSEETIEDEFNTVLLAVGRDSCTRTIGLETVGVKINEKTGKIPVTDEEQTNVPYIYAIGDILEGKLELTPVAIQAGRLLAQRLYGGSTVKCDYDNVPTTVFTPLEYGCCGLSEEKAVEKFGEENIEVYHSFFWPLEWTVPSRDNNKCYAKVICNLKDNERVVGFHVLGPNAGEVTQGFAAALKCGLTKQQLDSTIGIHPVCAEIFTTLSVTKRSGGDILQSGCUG
Method in brief: (§2)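 Rat liver TrxR (purified, 10 μg) in 100 mM potassium phosphate, 2 mM EDTA, pH 7.4 with NADPH, pre-incubated 5 min with inhibitor (DMSO control) at room temperature. DTNB was then added and A412 increase followed over the first 120 s. IC50 given as mean ± SD of triplicate experiments.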

[2] = target: T2, Thioredoxin reductase 1, cytoplasmic (Rattus norvegicus, UniProt O89049); assay: as §1; format: tissue-based; method in brief: as §2
T2 sequence (O89049 whole entry): T1 sequence (whole entry)

MIA PaCa-2 = assay: Growth inhibition of human MIAPaCa2 cells after 48 hrs by MTT assay; format: functional, cell-based; details: MIA PaCa-2, 48 h
Method in brief: (§3)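 Exponentially growing cells were seeded at 4000–5000 per well. LoVo was grown in RPMI 1640 and MIA PaCa-2 and U87 MG in DMEM, each with 10% FBS and penicillin/streptomycin at 37 °C under 5% CO2. Compounds in DMSO (0–50 μM) were added for 48 h, and growth was read by MTT.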

[3] = Growth inhibition of human U87MG cells after 48 hrs by MTT assay; format: functional, cell-based, U-87MG ATCC; details: U-87 MG; method in brief: as §3
LoVo = assay: Growth inhibition of human LoVo cells after 48 hrs by MTT assay; format: functional, cell-based; method in brief: as §3
Thioredoxin reductase [4] = target: T3, Thioredoxin reductase (Homo sapiens, UniProt Q16881+Q9NNW7+Q86VQ6); assay: Inhibition of TrxR in human U87MG cells after 12 hrs by insulin-reducing method; format: cell-based; details: for inhibition: U-87MG ATCC; for IC50: u-87mg atcc
Method in brief: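 U87 MG cells were treated with graded compound concentrations for 12 h, with 1% DMSO as control. Reactions were quenched with guanidine-HCl/DTNB and read at A412. The Trx-free blank was subtracted.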

Homo sapiens = organism: Homo sapiens; assay: Inhibition of human […] Sec498Cys mutant at 100 uM after 10 mins by GSSH reduction assay
[5] = target: T4, Glutathione reductase, mitochondrial (Homo sapiens) (UniProt P00390); assay: Inhibition of human glutathione reductase at 100 uM after 10 mins by GSSH reduction assay
T4 sequence (whole entry): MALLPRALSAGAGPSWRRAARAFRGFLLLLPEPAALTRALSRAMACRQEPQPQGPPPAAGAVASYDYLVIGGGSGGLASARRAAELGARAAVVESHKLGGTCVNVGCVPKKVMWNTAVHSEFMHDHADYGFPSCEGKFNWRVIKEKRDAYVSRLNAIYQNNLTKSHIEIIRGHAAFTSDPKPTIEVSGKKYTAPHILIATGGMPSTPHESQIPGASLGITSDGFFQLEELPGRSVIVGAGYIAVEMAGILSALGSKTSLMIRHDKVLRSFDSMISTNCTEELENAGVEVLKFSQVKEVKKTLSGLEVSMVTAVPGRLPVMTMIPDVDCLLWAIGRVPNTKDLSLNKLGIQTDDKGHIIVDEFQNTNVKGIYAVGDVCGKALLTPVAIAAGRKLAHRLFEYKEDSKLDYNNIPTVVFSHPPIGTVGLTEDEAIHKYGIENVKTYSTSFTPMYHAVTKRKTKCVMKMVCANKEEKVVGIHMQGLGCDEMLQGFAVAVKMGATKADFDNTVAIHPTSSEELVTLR

Thioredoxin reductase [6] = target: T3, Thioredoxin reductase; assay: Inhibition of human C-terminal truncated TrxR; format: protein assay
[7] = Time dependent inhibition of TrxR
[8] = Binding affinity to TrxR Cys497 residue at pH 8.5 after 2 hrs by BIAM assay
Thioredoxin reductase [9] = target: T3, Thioredoxin reductase; assay: Inhibition of TrxR in human U87MG cells at 20 uM after 12 hrs by insulin-reducing method; format: cell-based; details: U-87MG ATCC
Method in brief: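 U87 MG glioma cells were treated with compound for 12 h (1% DMSO control), washed in PBS, lysed in Triton/deoxycholate/EDTA/SDS/PMSF buffer and spun at 13000g. Lysate protein (40 µg, BCA) was incubated 30 min at 37 °C with HEPES pH 7.6, EDTA, 1 mM NADPH, 1 µM E. coli Trx and 2.5 mg/ml insulin. Quench with guanidine-HCl/DTNB, read A412, subtract the no-Trx blank.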

[10] = Reversible inhibition of TrxR by ultrafiltration assay
[11] = Mixed type inhibition of TrxR by Michaelis-Menten plot analysis
[12] = Binding affinity to TrxR Sec498 residue at pH 8.5 after 2 hrs by BIAM assay
[13] = Binding affinity to TrxR Sec498 residue at pH 6.5 after 2 hrs by BIAM assay

## Cc1ccc2[se]n(CCCCCCn3[se]c4ccc(C)cc4c3=O)c(=O)c2c1
[1]
  inhibition: Dose-dependent effect
[2]
  IC50: 4910 nM

## Cc1ccc2[se]n(CCCn3[se]c4ccc(C)cc4c3=O)c(=O)c2c1
[1]
  inhibition: Dose-dependent effect
[2]
  IC50: 1160 nM

## O=c1c2cc(O)ccc2[se]n1CCn1[se]c2ccc(O)cc2c1=O
MIA PaCa-2
  IC50: 5.3 µM
[3]
  IC50: 6.6 µM
LoVo
  IC50: 6.53 µM
[1]
  inhibition: Dose-dependent effect
[2]
  IC50: 320 nM

## O=c1c2cc([N+](=O)[O-])ccc2[se]n1CCn1[se]c2ccc([N+](=O)[O-])cc2c1=O
MIA PaCa-2
  IC50: > 50 µM
Thioredoxin reductase [4]
  inhibition: Dose-dependent effect
[3]
  IC50: > 50 µM
[1]
  inhibition: Dose-dependent effect
[2]
  IC50: 570 nM

## O=c1c2cc(Br)ccc2[se]n1CCCCCn1[se]c2ccc(Br)cc2c1=O
[1]
  inhibition: Dose-dependent effect
[2]
  IC50: 1590 nM

## O=c1c2ccccc2[se]n1CCCCCCCCn1[se]c2ccccc2c1=O
[1]
  inhibition: Dose-dependent effect
[2]
  IC50: 4490 nM

## O=c1c2ccc(F)cc2[se]n1CCCCCn1[se]c2cc(F)ccc2c1=O
[1]
  inhibition: Dose-dependent effect
[2]
  IC50: 2910 nM

## Cc1ccc2[se]n(CCCCn3[se]c4ccc(C)cc4c3=O)c(=O)c2c1
[1]
  inhibition: Dose-dependent effect
[2]
  IC50: 2380 nM

## O=c1c2ccccc2[se]n1C1CCCCC1n1[se]c2ccccc2c1=O (centres undefined)
MIA PaCa-2
  IC50: 11.5 µM
[3]
  IC50: > 50 µM
LoVo
  IC50: 17.2 µM
[1]
  inhibition: Dose-dependent effect
[2]
  IC50: 12800 nM

## O=c1c2cc(F)ccc2[se]n1CCCCCn1[se]c2ccc(F)cc2c1=O
[1]
  inhibition: Dose-dependent effect
[2]
  IC50: 3870 nM

## O=c1c2ccccc2[se]n1Cc1ccc(-n2[se]c3ccccc3c2=O)cc1
MIA PaCa-2
  IC50: > 50 µM
LoVo
  IC50: > 50 µM
[1]
  inhibition: Dose-dependent effect
[2]
  IC50: 47700 nM

## O=c1c2ccccc2[se]n1CCCCn1[se]c2ccccc2c1=O
[1]
  inhibition: Dose-dependent effect
[2]
  IC50: 1030 nM

## O=c1c2cc(Cl)ccc2[se]n1CCCCCn1[se]c2ccc(Cl)cc2c1=O
[1]
  inhibition: Dose-dependent effect
[2]
  IC50: 1800 nM

## CC(=O)Oc1ccc2[se]n(CCn3[se]c4ccc(OC(C)=O)cc4c3=O)c(=O)c2c1
MIA PaCa-2
  IC50: 10.2 µM
[3]
  IC50: 20.8 µM
[1]
  inhibition: Dose-dependent effect
[2]
  IC50: 22600 nM

## O=c1c2cc(Cl)ccc2[se]n1CCn1[se]c2ccc(Cl)cc2c1=O
MIA PaCa-2
  IC50: > 50 µM
[3]
  IC50: > 50 µM
[1]
  inhibition: Dose-dependent effect
[2]
  IC50: 1310 nM

## O=c1c2ccccc2sn1CCn1sc2ccccc2c1=O
[1]
  inhibition: Dose-dependent effect
[2]
  IC50: 48100 nM

## Cc1ccc2[se]n(CCn3[se]c4ccc(C)cc4c3=O)c(=O)c2c1
MIA PaCa-2
  IC50: 5.94 µM
Thioredoxin reductase [4]
  inhibition: Dose-dependent effect
[3]
  IC50: 17.8 µM
LoVo
  IC50: 6.12 µM
[1]
  inhibition: Dose-dependent effect
[2]
  IC50: 1260 nM

## O=c1c2ccccc2[se]n1-c1ccc(-n2[se]c3ccccc3c2=O)cc1
MIA PaCa-2
  IC50: > 50 µM
[3]
  IC50: > 50 µM
[1]
  inhibition: Dose-dependent effect
[2]
  IC50: 34300 nM

## O=c1c2cc(F)ccc2[se]n1CCCn1[se]c2ccc(F)cc2c1=O
[1]
  inhibition: Dose-dependent effect
[2]
  IC50: 860 nM

## Cc1ccc2[se]n(C3CCC(n4[se]c5ccc(C)cc5c4=O)CC3)c(=O)c2c1 (centres undefined)
[1]
  inhibition: Dose-dependent effect
[2]
  IC50: > 50000 nM

## O=c1c2ccccc2[se]n1CCn1[se]c2ccccc2c1=O [ETHASELEN]
MIA PaCa-2
  IC50: 3.79 µM
Thioredoxin reductase [4]
  inhibition: Dose-dependent effect
  IC50: 5 µM
Homo sapiens
  inhibition: inactive
[5]
  inhibition: inactive
Thioredoxin reductase [6]
  inhibition: inactive
[3]
  IC50: 6.41 µM
LoVo
  IC50: 7.67 µM
[1]
  inhibition: Dose-dependent effect

## O=c1c2ccccc2[se]n1CCCCCn1[se]c2ccccc2c1=O
MIA PaCa-2
  IC50: 3.27 µM
[3]
  IC50: 6.05 µM
LoVo
  IC50: 5.5 µM
[1]
  inhibition: Dose-dependent effect
[2]
  IC50: 1950 nM

## O=c1c2cc(Br)ccc2[se]n1CCn1[se]c2ccc(Br)cc2c1=O
MIA PaCa-2
  IC50: > 50 µM
Thioredoxin reductase [4]
  inhibition: Dose-dependent effect
[3]
  IC50: > 50 µM
[1]
  inhibition: Dose-dependent effect
[2]
  IC50: 1580 nM

## O=c1c2ccc(F)cc2[se]n1CCn1[se]c2cc(F)ccc2c1=O
MIA PaCa-2
  IC50: 8.47 µM
[3]
  IC50: 12.6 µM
[1]
  inhibition: Dose-dependent effect
[2]
  IC50: 820 nM

## Cc1ccc2[se]n(CCCCCn3[se]c4ccc(C)cc4c3=O)c(=O)c2c1
MIA PaCa-2
  IC50: 6.71 µM
[3]
  IC50: 12.2 µM
LoVo
  IC50: 16.6 µM
[1]
  inhibition: Dose-dependent effect
[2]
  IC50: 3160 nM

## O=c1c2ccccc2on1CCn1oc2ccccc2c1=O
[1]
  inhibition: Dose-dependent effect
[2]
  IC50: > 100000 nM

## O=c1c2ccccc2[se]n1CCCCCCCn1[se]c2ccccc2c1=O
[1]
  inhibition: Dose-dependent effect
[2]
  IC50: 5850 nM

## O=c1c2ccc(Cl)cc2[se]n1CCn1[se]c2cc(Cl)ccc2c1=O
MIA PaCa-2
  IC50: > 50 µM
[3]
  IC50: > 50 µM
[1]
  inhibition: Dose-dependent effect
[2]
  IC50: 2870 nM

## COc1ccc2[se]n(CCn3[se]c4ccc(OC)cc4c3=O)c(=O)c2c1
MIA PaCa-2
  IC50: 2.84 µM
[7]
  inhibition: Active
Thioredoxin reductase [4]
  IC50: 2 µM
[8]
  inhibition: Dose-dependent effect
Thioredoxin reductase [9]
  inhibition: > 90%
[10]
  inhibition: Active
[11]
  inhibition: Active
[5]
  inhibition: < 30%
[12]
  inhibition: Dose-dependent effect
[3]
  IC50: 1.64 µM
[13]
  inhibition: Dose-dependent effect
LoVo
  IC50: 5.28 µM
[1]
  inhibition: Dose-dependent effect
[2]
  IC50: 130 nM

## O=c1c2ccccc2[se]n1CCCn1[se]c2ccccc2c1=O
[1]
  inhibition: Dose-dependent effect
[2]
  IC50: 780 nM

## O=c1c2ccccc2[se]n1CCCCCCn1[se]c2ccccc2c1=O
[1]
  inhibition: Dose-dependent effect
[2]
  IC50: 1660 nM

## O=c1c2cc(F)ccc2[se]n1CCCCn1[se]c2ccc(F)cc2c1=O
[1]
  inhibition: Dose-dependent effect
[2]
  IC50: 1640 nM

## O=c1c2cc(F)ccc2[se]n1CCn1[se]c2ccc(F)cc2c1=O
MIA PaCa-2
  IC50: 3.07 µM
[3]
  IC50: 6.95 µM
LoVo
  IC50: 4.55 µM
[1]
  inhibition: Dose-dependent effect
[2]
  IC50: 280 nM

## O=c1c2ccc(Cl)cc2[se]n1CCCCCn1[se]c2cc(Cl)ccc2c1=O
[1]
  inhibition: Dose-dependent effect
[2]
  IC50: 4540 nM
